Screening data from PubChem.
HKDC1 inhibitor – HKDC1 (human) hexokinase inhibition. 0.16% of 340,000 active. recombinant HKDC1, G6PDH/diaphorase resazurin coupled fluorescence. Q2TB90. AID 493160. inhibition, % at 20 µM;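 active = inhibition above about 35% when tested at 20 µM, limit read from the data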;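 also: plate controls were DMSO wells with enzyme for no effect and DMSO wells lacking enzyme for full effect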
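Material: recombinant HKDC1 hexokinase; Amount: HKDC1 at 5 µg/mL; Medium: Tris pH 8.0 buffer with MgCl2, Tween-20, BSA, BME; Schedule: 90 min reaction incubation at room temperature, dark; Technique: coupled resazurin fluorescence, excitation 525 nm, emission 613 nm.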
G6PDH counter – L. mesenteroides G6PDH inhibition counter-screen. Purified L. mesenteroides G6PDH, diaphorase/resazurin coupled fluorescence, 45 min. inhibition, % at 5 µM. 0.12% of 200,000 active; in the data active = inhibition above about 50%
Diaphorase inh – counter-screen for diaphorase-based assays: diaphorase inhibitors and chemical oxidizers; 0.69% of 190,000 active; inhibition, % at 20 µM; diaphorase resazurin-to-resorufin fluorescence, NADH, 16 min; bacterial (C. kluyveri) enzyme, not human;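 active = primary screen inhibition at 20 µM above a set limit, cut at about 50% in these data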;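 also: plate controls were DMSO with full reaction for no effect and wells lacking NADH for full effect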
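Test system: Clostridium kluyveri diaphorase enzyme / Quantity: diaphorase at 0.14 U/mL in enzyme working solution / Incubation: 16-min room-temperature incubation before reading / Benchmarks: NADH-free wells as positive control, DMSO-only neutral wells / Signal: resorufin fluorescence 544/590 nm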
PfGluPho inh – PfG6PD (Plasmodium falciparum) enzyme inhibition | PfGluPho enzyme, NADPH resazurin-diaphorase fluorescence | inhibition, % at 20 µM | 0.78% of 350,000 active | AID 504690;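 active = inhibition reaching at least a set limit at 20 µM in the primary screen, cut at about 59% in these data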;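 also: 0% = DMSO wells with substrate and 100% = DMSO wells lacking glucose-6-phosphate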
Numbers without * were called inactive; / = no result given. Sampled rows, rich in hits. Any-hit rate of the full collection: about 1.2%.

SMILES	HKDC1 inhibitor	G6PDH counter	Diaphorase inh	PfGluPho inh
CCCCOc1cccc(C(=O)NC(=S)Nc2ccc(Cl)c(C(=O)O)c2)c1	-13.0	0.7	61.8*	-6.6
COc1ccc(-c2noc(CSc3nc(-c4ccccc4)cc(=O)[nH]3)n2)cc1OC	-1.6	14.2	66.7*	-17.5
Cc1ccc(S(=O)(=O)CS(=O)(=O)c2ccc(C)cc2)cc1	-4.2	/	/	5.0
CC(=O)Nc1ccc(S(=O)(=O)Nc2nnc(C)s2)cc1	/	/	/	26.3
Cc1c(C(=O)Nc2ccc(F)cc2)cn2c(nc3ccccc32)c1C#N	-1.1	/	/	-7.5
COc1ccc(OC)c(NC(=O)Cc2ccc(NC3=NC4CS(=O)(=O)CC4S3)cc2)c1 (centres undefined)	3.6	/	/	11.0
C[C@@H]1CN([C@@H](C)CO)C(=O)c2cc(-c3ccccc3F)cnc2O[C@H]1CN(C)Cc1cccc(F)c1	/	/	/	-4.2
COc1cc2nc(=S)n3[nH]c(CCn4nc(C)cc4C)nc3c2cc1OC	19.4	16.8	91.6*	53.2
Cc1ccc(CCC(=O)Nc2ccc(C#N)cc2)o1	2.6	/	/	7.5
C[C@@H]1CN([C@H](C)CO)C(=O)c2cc(Br)cnc2O[C@@H]1CN(C)Cc1ccc(-c2ccccc2)cc1	/	/	/	10.0
N#Cc1c(-c2cccs2)nc(SCC(=O)c2cccs2)[nH]c1=O	-1.4	-3.2	65.2*	-14.4
Cc1ccccc1C(=O)c1cccn1CC(=O)NCc1cccc(Cl)c1	-3.4	/	/	9.8
N#Cc1ccc(C(=O)N2CCN(C(=O)C3CCCO3)CC2)cc1 (centres undefined)	-2.9	/	/	0.5
N#Cc1c(-c2ccccc2)[nH]c(=S)[nH]c1=O	5.1	3.4	50.8*	-17.5
CCn1c(SCC(=O)c2ccc(O)c(O)c2)nnc1-c1ccc(C)cc1	-15.3	-0.3	56.0*	-53.5
CC(C)c1nc(CNC(=O)C2CCC(=O)N(CCc3cccc(F)c3)C2)cs1 (centres undefined)	-7.2	/	/	-1.5
CC(C)c1ccc(N(C(=O)CNC(=O)c2ccco2)C(C(=O)NC2CCCC2)c2ccncc2)cc1 (centres undefined)	-3.7	/	/	-3.3
Cc1cc(C)c(S(=O)(=O)/N=C2/C=C(Sc3ncn[nH]3)C(=O)c3ccccc32)cc1C	63.7*	51.2*	49.5	109.3*
CCOc1ccc(/C=C2\CCC(C3CCCC3)C2=O)cc1 (centres undefined)	-2.5	/	/	11.8
COc1cc(C)ccc1N(CCCN1C(=O)c2cccc3cccc(c23)C1=O)C(=O)c1cccs1	10.5	-22.7	72.0*	26.9
Cn1c(SCC(=O)Nc2ccc3nc(SCC(=O)NC4CC4)sc3c2)nnc1-c1ccccc1	-11.7	-48.0	8.3	-7.2
CCCCC1(CO)C(=O)N(c2ccccc2)N(c2ccccc2)C1=O	-4.2	/	/	4.3
OCC(CO)(CO)N=Cc1c(O)ccc2ccccc12	10.2	34.2	57.3*	34.5
Cc1ncc(CO)c(/C=N/NC(=O)c2cc(O)c(O)c(O)c2)c1O	/	2.1	59.7*	/
COc1ccc(C2CC(=O)N3CN(c4ccc(C)c(Cl)c4)CSC3=C2C#N)cc1 (centres undefined)	17.6	14.0	50.0*	70.5*
SMILES	HKDC1 inhibitor	G6PDH counter	Diaphorase inh	PfGluPho inh
Cc1ccc(-c2csc3nc[nH]c(=S)c23)cc1C	7.0	4.4	58.9*	10.1
COc1ccc2c(c1)-c1nc(/N=C/c3ccccc3O)sc1CC2	2.6	-5.6	53.6*	31.6
Cc1cc(C)c(Nc2cc(S(=O)(=O)O)c(N)c3c2C(=O)c2ccccc2C3=O)c(C)c1	13.3	-17.7	80.2*	-4.3
O=C(NCCc1ccccc1F)C1CC(=O)N(c2ccc3c(c2)OCCO3)C1 (centres undefined)	/	/	/	-0.3
COc1ccc(NC2CCCN(Cc3cccc4cnccc34)C2)cc1 (centres undefined)	12.6	/	/	9.8
O=C(COC(=O)c1ccc(C(F)(F)F)cc1)Nc1cccc(S(=O)(=O)N2CCCCC2)c1	2.1	/	/	22.4
Cc1cc(=O)oc2c(C)c(OCC(=O)N3CCN(c4cccc(Cl)c4)CC3)ccc12	5.4	/	/	-11.6
CN1CCc2cc3c(c4c2[C@H]1[C@H](O)c1ccccc1-4)OCO3	13.3	58.3*	49.7	52.4
O=C(Cc1ccccc1)Nc1ncccc1Cl	2.5	/	/	-22.0
Cc1ccc(-n2c(=S)[nH]c3sc4c(c3c2=O)CCC4)cc1	1.7	-6.6	53.1*	8.1
CCS(=O)(=O)C1=NN2C(=N)/C(=C\c3ccc(SCc4ccco4)o3)C(=O)N=C2S1	4.2	2.8	57.0*	10.8
Cc1sc(NC(=O)c2ccccc2)c(C(=O)NC(C)C)c1C	-10.2	1.4	8.4	5.5
CNc1ncnc2c1ncn2-c1ccccc1	-5.3	/	/	9.7
CCCCCCn1c(=O)n2n(c1=O)C[C@]1(OC(=O)NCc3ccccc3)CN(S(=O)(=O)c3ccc(C)cc3)C[C@]1(O)C2	/	/	/	15.0
